From PubChem BioAssay
In the library only some 2.5% were active in any assay of this set; here they are far more common.
FGF22 binding: binders of recombinant human FGF22 by thermal shift. Q9HCT0. SYPRO orange fluorescence; percent of sucrose octasulfate shift, DMSO zero. activity (Tm shift, normalised), % at 9.99 µM. 340,000 tested, 1.5% active;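 active means mean Tm shift, scaled 0 neutral to 100 positive control, at about 1.3% or above, every replicate too, limit read from the data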
Target sequence (Q9HCT0 whole entry, looked up): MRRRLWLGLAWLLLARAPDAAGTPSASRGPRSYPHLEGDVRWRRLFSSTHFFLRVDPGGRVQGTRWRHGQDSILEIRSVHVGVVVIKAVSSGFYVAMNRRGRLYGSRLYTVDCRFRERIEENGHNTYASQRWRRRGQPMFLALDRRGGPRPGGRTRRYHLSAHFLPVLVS
miR-122 sensor: miR-122 inhibition in Huh7 cells; Huh7 miR-122 Renilla luciferase sensor, 48 h; neutral wells = 0, positive control = 100; activation (reporter increase), % at 12.5 µM; 340,000 tested, 0.3% active; AID 602342;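 active means mean replicate activation score at least 90 and every replicate individually at or above 90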;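 further: higher luciferase means less miR-122 activity so hits act as miR-122 inhibitors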
S100A4 MyoIIA: S100A4-myosin IIA interaction inhibition. AID 652163. 360,000 tested, 0.14% active. S100A4/TAMRA-MyoIIA peptide fluorescence polarization. inhibition, % at 10.7 µM;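 active means mean inhibition of at least 70% across replicates, with every replicate also reaching that level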
Target sequence (P26447 whole entry, looked up): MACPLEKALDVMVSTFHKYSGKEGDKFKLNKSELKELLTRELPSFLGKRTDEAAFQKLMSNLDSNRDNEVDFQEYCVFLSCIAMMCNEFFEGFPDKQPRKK
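Assay system: human S100A4 monomer with TAMRA-labelled myosin IIA peptide / Buffer or medium: Calcium-containing HEPES buffer, pH 7.2 / Reagent: TAMRA-labelled myosin IIA heavy-chain peptide probe, 5 nM / Compound: one dose per compound / Timing: polarization read 5 min after assay mix addition, stable 5–60 min / Benchmarks: neutral control DMSO, positive control TFP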
SIRT5 block: blocks human SIRT5 desuccinylation of peptide. Q9NXA8. Purified SirT5, succinyl-peptide AMC, trypsin-coupled fluorescence. inhibition, % at 15 µM. 330,000 tested, 1.1% active. AID 652115; in the data active means inhibition above about 15%
Target sequence (Q9NXA8 whole entry, looked up): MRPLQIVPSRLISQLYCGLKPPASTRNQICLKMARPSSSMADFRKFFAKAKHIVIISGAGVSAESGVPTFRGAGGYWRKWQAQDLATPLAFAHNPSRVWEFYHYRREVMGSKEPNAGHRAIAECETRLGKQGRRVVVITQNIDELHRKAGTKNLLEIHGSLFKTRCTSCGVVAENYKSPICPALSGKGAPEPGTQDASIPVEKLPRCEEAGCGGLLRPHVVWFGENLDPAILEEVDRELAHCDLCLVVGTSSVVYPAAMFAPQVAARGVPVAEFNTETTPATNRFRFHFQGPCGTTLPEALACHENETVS
E-selectin induc: E-selectin induction on HUVECs | P16581 | HUVEC E-selectin immunofluorescence imaging; normalized: neutral wells 0, TNF-alpha wells 100 | activation, % at 7.58 µM | 260,000 tested, 0.37% active;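 active means mean E-selectin-positive cell signal at least 10% of the positive control, reached in at least 60% of replicates, without over 20% cell loss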
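Test system: HUVEC | Signal: Immunofluorescence imaging | Read-out: Percent E-selectin-positive cells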
* = called active by the depositor; . = no result given; [ ] = remark or other dose.

SMILES | FGF22 binding | miR-122 sensor | S100A4 MyoIIA | SIRT5 block | E-selectin induc
C[C@@H]1CN([C@H](C)CO)C(=O)c2c(c3ccccc3n2C)-c2ccccc2CO[C@@H]1CN(C)Cc1cccc(O)c1 | 0 | . | 7 | 11 | 0
COc1ccc2c3c(n(C)c2c1)[C@H](CO)N(C)CC31CCN(S(=O)(=O)c2cccc(C)c2)CC1 | 0 | . | . | . | 0
CCC(=O)N1C[C@H]2[C@@H](c3ccccc31)[C@H](CO)N2C(=O)Nc1ccccc1F | 0 | -45[16.7 µM] | 5 | 0 | 0
Cc1cc(NCCN2CCOCC2)c2ccc3ccccc3c2n1 | 43* | . | -3 | 0 | 1
CCn1c(SCC(=O)Nc2ccc(OC)cc2)nc2nc3c(cc2c1=O)CCCC3 | 0 | 1 | -3 | 16* | 0
Nc1nc(SCc2ccc(Br)cc2)c2ncn(C3OC(CO)C(O)C3O)c2n1 (stereo not given) | 44* | . | -3 | . | 0
C[C@@H]1CN([C@@H](C)CO)C(=O)Cc2cc(NS(=O)(=O)c3ccc(F)cc3)ccc2O[C@@H]1CN(C)S(=O)(=O)c1ccc(Cl)cc1 | 1 | 0[16.7 µM] | . | . | 102*
Oc1ccc(CN2CCN(Cc3ccccc3)CC2)c2cccnc12 | . | -16 | . | . | .
O=C(Nc1ccc2c(c1)[C@H]1C[C@H](CC(=O)N3CCc4ccccc4C3)O[C@H](CO)[C@H]1O2)Nc1ccccc1F | 0 | -11[16.7 µM] | -5 | 15* | -1
CN1c2ccc(-c3cccc(C#N)c3)cc2[C@@H]2[C@@H](CCN2C(=O)NC2CCCC2)[C@@H]1CO | . | . | 11 | 6 | 0
C[C@H](CO)N1C[C@H](C)[C@H](CN(C)Cc2cncnc2)Oc2cc(-c3cccnc3)ccc2S1(=O)=O | 0 | 7[16.7 µM] | 6 | -1 | 0
CC(C)(C)c1cc(CCC(=O)Nc2ccncc2)cc(C(C)(C)C)c1O | 18* | 3 | 0 | -5 | 0
O=C(COc1ccccc1)N/N=C/c1ccc2c(c1)OCO2 | 0 | -3 | -3 | 21* | 1
CSc1ccc(CN2CCN(Cc3ccccc3)C(CCO)C2)cc1 (stereo not given) | 43* | . | -1 | -4 | .
COc1ccc(C(=O)CN2CCN(S(=O)(=O)c3cccc([N+](=O)[O-])c3)CC2)cc1OC | 1 | . | -22 | -3 | 0
O=C(CCCN1C(=O)/C(=C\c2ccco2)SC1=S)Nc1ccc(O)cc1C(=O)O | . | -3 | -23 | 40* | .
Cc1oc(-c2cc(F)ccc2F)nc1CN1CCN(c2ncnc3ccccc23)CC1 | 0 | . | -6 | 5 | .
C/C=C/c1cnc2c(c1)C(=O)N([C@@H](C)CO)C[C@@H](C)[C@H](CN(C)S(=O)(=O)c1cccs1)O2 | 0 | . | 4 | 10 | 0
COc1cccc(-c2cnc3c(c2)C(=O)N([C@@H](C)CO)C[C@@H](C)[C@H](CN(C)CC2CCCC2)O3)c1 | . | . | . | . | 0
C[C@H](CO)N1C[C@H](C)[C@@H](CN(C)Cc2ccccc2)OCCCC[C@H](C)Oc2ccc(NC(=O)CCC(F)(F)F)cc2C1=O | . | 2[16.7 µM] | . | . | 0
CN1C(=O)c2cc(NC(=O)NC3CCCC3)ccc2OC[C@@H]2O[C@H](CC(=O)O)CC[C@@H]21 | 0 | 10[16.7 µM] | -7 | -4 | 0
Nc1ccc2c3c(cccc13)C(=O)N(c1ccccc1)C2=O | 1 | . | 14 | 2 | 0
COc1cccc(NC(=O)N(C)C[C@@H]2Oc3cc(/C=C/c4ccccc4)ccc3S(=O)(=O)N([C@H](C)CO)C[C@@H]2C)c1 | 0 | . | 3 | 2 | 0
O=C(O)c1ccc(N2C(=O)c3ccccc3C2=O)cc1[N+](=O)[O-] | 43* | -2 | 2 | . | 0
CS(=O)(=O)c1ccccc1-c1csc(N2CCC(C(N)=O)CC2)n1 | 0 | . | -1 | 3 | 41*
SMILES | FGF22 binding | miR-122 sensor | S100A4 MyoIIA | SIRT5 block | E-selectin induc
COc1ccccc1NS(=O)(=O)c1cc(C)ccc1C | . | 141* | . | . | .
C[C@H](CO)N1C[C@H](C)[C@H](CN(C)S(=O)(=O)c2cccs2)OCCCC[C@H](C)Oc2ccc(NC(=O)Nc3ccc4c(c3)OCO4)cc2C1=O | 0 | -11[16.7 µM] | -4 | 7 | 0
CCC(Oc1cccc(C)c1)C(=O)Nc1ccccc1C(=O)N1CCOCC1 (stereo not given) | 0 | -8 | 5 | -1 | 0
COc1ccc(Cl)cc1NC(=O)c1cccc(NC(=O)CCC(=O)O)c1 | 0 | 3 | -5 | 19* | 0
O=[N+]([O-])c1ccc(Oc2ccc(S(=O)(=O)Nc3ccccc3)cc2)cc1 | . | -3 | . | . | .
CN1c2ccc(-c3cccc(C#N)c3)cc2[C@H]2[C@H](CCN2S(=O)(=O)c2ccccc2F)[C@H]1CO | 0 | 58[16.7 µM] | 123* | -19 | 2
COCCNC(=O)C(=O)N/N=C(\C)CC(=O)Nc1cccnc1 | 44* | -1 | 4 | 0 | .
COc1ccc(CC(=O)Nc2cc(S(=O)(=O)N3CCOCC3)ccc2N2CCCC2)cc1 | 43* | -9 | -2 | . | 0
CCNS(=O)(=O)c1ccc(NS(=O)(=O)c2cc(C)ccc2C)cc1 | . | 113* | . | . | .
O=C(NC[C@H]1N[C@H](CO)[C@@H]1c1ccc(C2=CCCC2)cc1)C1CC1 | . | . | . | . | 0
C[C@@H]1CCCCO[C@@H](CN(C)S(=O)(=O)c2cccs2)[C@@H](C)CN([C@H](C)CO)C(=O)c2cc(NC(=O)CCCN(C)C)ccc2O1 | 0 | 0[16.7 µM] | 3 | 1 | 0
Cc1ccc(C)c(OCCC(=O)NCCc2ccc(Cl)cc2)c1 | 0 | 0 | 2 | -6 | 0
CCCNC(=O)N1CCC2(CC1)CN(S(C)(=O)=O)[C@H](CO)c1c2c2ccc(OC)cc2n1C | 0 | . | -7 | -2 | 0
COc1ccc2c3c([nH]c2c1)[C@H](CO)N(C(=O)C1CCCCC1)CC31CN(C(=O)NC(C)C)C1 | 0 | . | 8 | -4 | 0
COc1ccc(CN(C)C[C@H]2OCCCC[C@H](C)Oc3ccc(N(C)C)cc3C(=O)N([C@H](C)CO)C[C@H]2C)cc1 | -1 | -1[16.7 µM] | -21 | 22* | 0
Cc1cnc(C(=O)OCC(=O)c2ccccc2)cn1 | 0 | . | 94* | -3 | 0
Cc1cc(-c2ccc(C(C)C)c(S(=O)(=O)NCc3ccco3)c2)on1 | 0 | 168* | 26 | 1 | .
O=S(=O)(N[C@@H]1CC[C@H](CCn2cc(C3CC3)nn2)O[C@H]1CO)c1ccc(Cl)cc1 | 0 | . | -10 | 0 | 0
COc1ccc(NC(=O)Nc2ccc3c(c2)C(=O)N([C@H](C)CO)C[C@@H](C)[C@H](CN(C)Cc2ccccc2)OCCCC[C@@H](C)O3)cc1 | 0 | -3[16.7 µM] | -74 | -2 | 0
COCCOC(=O)N1C(=O)[C@@]2(c3cc(C#Cc4ccc(OC)cc4)ccc31)[C@H](C(=O)N1CCc3cc(OC)c(OC)cc3C1)[C@H]1C(=O)O[C@H](c3ccccc3)[C@H](c3ccccc3)N1[C@@H]2c1ccc(OCCO)cc1 | 0 | . | 30 | 5 | .
Cc1csc2ncc(C(=O)Nc3ccc(C(F)(F)F)cc3)c(=O)n12 | 0 | 2 | -4 | -3 | 1
N#Cc1ccc(C(=O)OCC(=O)N2CCN(C(=O)c3ccco3)CC2)cc1 | 0 | . | -1 | 23* | 1
